Data as given in ChEMBL document CHEMBL4004835, “Discovery of Novel Disruptor of Silencing Telomeric 1-Like (DOT1L) Inhibitors using a Target-Specific Scoring Function for the (S)-Adenosyl-l-methionine (SAM)-Dependent Methyltransferase Family” (J Med Chem, 2017).

Experiments:
MV4-11 [1] = test: Induction of cell cycle arrest in human MV4-11 cells assessed as accumulation at G2 phase at 12.5 uM after 48 hrs by propidium iodide/RNase-staining based flow cytometric analysis (reference value: 7.44 %); assay type: functional
In short: (§1)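 MV4-11 cells (2 × 10^6) seeded in 12-well dishes, treated with different concentrations for 48 h, processed with a PI/RNase staining kit and analysed for cell-cycle distribution by FACSCalibur flow cytometry.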

[2] = target: T1, Histone-lysine N-methyltransferase, H3 lysine-79 specific (Homo sapiens, UniProt Q8TEK3); test: Inhibition of N-terminal 6His-tagged human DOT1L (1 to 416 residues) expressed in Escherichia coli BL21(DE3) at preincubated for 15 mins followed by [3H]-SAM addition measured after 120 mins by radioactive methylation assay
In short: (§2)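 DOT1L and compound preincubated 15 min at room temperature; oligonucleosome and 3H-SAM added; reaction 120 min at room temperature, stopped with cold SAM; transferred to 0.5% PEI-pretreated filter plate, washed 3× with water, read by liquid scintillation counting.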
Target sequence in this assay (Q8TEK3 whole entry, the tested form may be a part): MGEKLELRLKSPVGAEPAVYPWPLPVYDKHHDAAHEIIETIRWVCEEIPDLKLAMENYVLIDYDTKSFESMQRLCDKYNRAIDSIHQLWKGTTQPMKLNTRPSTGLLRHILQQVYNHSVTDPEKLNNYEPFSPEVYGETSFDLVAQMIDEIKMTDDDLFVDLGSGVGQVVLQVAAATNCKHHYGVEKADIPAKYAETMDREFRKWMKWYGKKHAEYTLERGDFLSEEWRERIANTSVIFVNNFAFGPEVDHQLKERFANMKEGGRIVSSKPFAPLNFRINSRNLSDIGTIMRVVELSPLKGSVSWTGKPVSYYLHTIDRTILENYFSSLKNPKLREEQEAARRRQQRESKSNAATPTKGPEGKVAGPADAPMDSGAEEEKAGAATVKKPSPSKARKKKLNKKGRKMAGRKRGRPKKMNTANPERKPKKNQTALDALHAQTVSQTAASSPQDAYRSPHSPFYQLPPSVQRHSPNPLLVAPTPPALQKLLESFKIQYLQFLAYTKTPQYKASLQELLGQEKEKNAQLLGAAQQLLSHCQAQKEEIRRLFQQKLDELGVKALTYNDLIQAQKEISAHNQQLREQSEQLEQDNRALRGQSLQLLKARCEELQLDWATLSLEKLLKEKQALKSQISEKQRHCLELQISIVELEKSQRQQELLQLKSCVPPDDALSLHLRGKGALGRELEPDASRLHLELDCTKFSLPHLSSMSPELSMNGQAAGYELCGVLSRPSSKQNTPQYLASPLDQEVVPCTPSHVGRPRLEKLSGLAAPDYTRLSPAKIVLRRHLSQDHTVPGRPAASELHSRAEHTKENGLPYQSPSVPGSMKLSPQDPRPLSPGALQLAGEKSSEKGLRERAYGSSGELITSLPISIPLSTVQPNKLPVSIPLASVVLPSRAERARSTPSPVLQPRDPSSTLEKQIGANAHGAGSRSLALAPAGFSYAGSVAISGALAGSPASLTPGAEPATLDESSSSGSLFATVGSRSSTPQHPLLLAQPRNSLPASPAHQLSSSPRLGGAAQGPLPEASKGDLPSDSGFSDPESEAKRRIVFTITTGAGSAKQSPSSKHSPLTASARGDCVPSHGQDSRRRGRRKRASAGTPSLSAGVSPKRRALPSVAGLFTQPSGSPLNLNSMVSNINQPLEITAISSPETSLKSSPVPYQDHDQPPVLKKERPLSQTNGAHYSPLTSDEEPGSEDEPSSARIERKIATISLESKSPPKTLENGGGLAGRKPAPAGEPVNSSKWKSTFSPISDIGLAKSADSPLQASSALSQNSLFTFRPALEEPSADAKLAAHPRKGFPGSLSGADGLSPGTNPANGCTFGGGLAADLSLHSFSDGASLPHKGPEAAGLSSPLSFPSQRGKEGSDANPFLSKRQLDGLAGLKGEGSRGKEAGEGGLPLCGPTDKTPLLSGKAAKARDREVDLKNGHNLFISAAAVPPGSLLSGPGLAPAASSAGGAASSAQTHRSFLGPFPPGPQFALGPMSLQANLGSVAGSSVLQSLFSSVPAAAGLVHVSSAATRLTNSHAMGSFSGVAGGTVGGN

MV4-11 [3] = test: Induction of cell cycle arrest in human MV4-11 cells assessed as accumulation at S phase at 25 uM after 48 hrs by propidium iodide/RNase-staining based flow cytometric analysis (reference value: 24.40 %); assay type: functional; in short: as §1
MV4-11 [4] = test: Induction of apoptosis in human MV4-11 cells assessed as necrotic cells at 6.25 uM after 72 hrs by annexin V/FITC and propidium iodide staining-based flow cytometric analysis (reference value: 0.04 %); assay type: functional
[5] = target: Protein arginine N-methyltransferase 1 (Homo sapiens) (UniProt Q99873); test: Inhibition of PRMT1 (unknown origin) preincubated for 15 mins followed by biotinylated H3R2 substrate/[…]SAM addition for 60 mins measured after further 60 mins by AlphaLISA assay
Sequence of Protein arginine N-methyltransferase 1 (Homo sapiens) (Q99873 whole entry, looked up): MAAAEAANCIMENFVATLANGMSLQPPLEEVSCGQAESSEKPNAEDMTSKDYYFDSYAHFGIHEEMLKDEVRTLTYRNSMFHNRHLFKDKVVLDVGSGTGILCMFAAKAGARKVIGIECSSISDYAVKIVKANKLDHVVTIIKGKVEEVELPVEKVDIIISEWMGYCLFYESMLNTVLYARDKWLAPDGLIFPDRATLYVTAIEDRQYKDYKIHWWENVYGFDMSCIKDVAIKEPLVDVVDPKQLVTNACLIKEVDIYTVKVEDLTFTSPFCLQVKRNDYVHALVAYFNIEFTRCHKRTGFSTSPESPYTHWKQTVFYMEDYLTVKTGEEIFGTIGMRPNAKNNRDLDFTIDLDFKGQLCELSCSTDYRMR
In short: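 Enzyme incubated 15 min at room temperature; biotinylated H3R2 peptide (50 nM final) and SAM (300 nM final) added; at 60 min acceptor beads (10 μg/mL final) stop the reaction; after 60 min, donor beads (10 μg/mL final) added, 30 min at room temperature in low light; alpha signal read.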

MV4-11 [6] = test: Induction of apoptosis in human MV4-11 cells assessed as early apoptotic cells at 6.25 uM after 72 hrs by annexin V/FITC and propidium iodide staining-based flow cytometric analysis (reference value: 5.66 %); assay type: functional
MV4-11 [7] = test: Induction of cell cycle arrest in human MV4-11 cells assessed as accumulation at G1 phase at 6.25 uM after 48 hrs by propidium iodide/RNase-staining based flow cytometric analysis (reference value: 68.16 %); assay type: functional; in short: as §1
MV4-11 [8] = test: Induction of cell cycle arrest in human MV4-11 cells assessed as accumulation at S phase at 12.5 uM after 48 hrs by propidium iodide/RNase-staining based flow cytometric analysis (reference value: 24.40 %); assay type: functional; in short: as §1
MV4-11 [9] = test: Induction of cell cycle arrest in human MV4-11 cells assessed as accumulation at G1 phase at 50 uM after 48 hrs by propidium iodide/RNase-staining based flow cytometric analysis (reference value: 68.16 %); assay type: functional; in short: as §1
[10] = target: T1, Histone-lysine N-methyltransferase, H3 lysine-79 specific; test: Inhibition of N-terminal 6His-tagged human DOT1L (1 to 416 residues) expressed in Escherichia coli BL21(DE3) at 50 uM preincubated for 15 mins followed by [3H]-SAM addition measured after 120 mins by radioactive methylation assay; in short: as §2
Target sequence in this assay (Q8TEK3 whole entry, looked up, the tested form may be a part): as the sequence (Q8TEK3 whole entry, the tested form may be a part) above

MV4-11 [11] = test: Induction of apoptosis in human MV4-11 cells assessed as late apoptotic cells at 25 uM after 72 hrs by annexin V/FITC and propidium iodide staining-based flow cytometric analysis (reference value: 4.02 %); assay type: functional
HL-60 = test: Cytotoxicity against human HL60 cells assessed as reduction in cell viability after 72 hrs by alamar blue assay; assay type: functional, cell-based; settings: HL-60, 72 h
In short: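 Cells cultured in RPMI 1640 with 10% FBS and 1% penicillin/streptomycin, treated with a range of concentrations or equal DMSO, 37 °C, 5% CO2, 72 h. Viability read by alamar blue (ex 544/em 590 nm); percent proliferation and IC50 curve fitted.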

MV4-11 [12] = test: Induction of apoptosis in human MV4-11 cells assessed as late apoptotic cells at 12.5 uM after 72 hrs by annexin V/FITC and propidium iodide staining-based flow cytometric analysis (reference value: 4.02 %); assay type: functional
MV4-11 [13] = test: Induction of apoptosis in human MV4-11 cells assessed as early apoptotic cells at 12.5 uM after 72 hrs by annexin V/FITC and propidium iodide staining-based flow cytometric analysis (reference value: 5.66 %); assay type: functional
[14] = target: T1, Histone-lysine N-methyltransferase, H3 lysine-79 specific; test: Binding affinity to human N-terminal 6His-tagged DOT1L (1 to 416 residues) expressed in Escherichia coli BL21(DE3) after 150 secs by SPR-based binding assay
Target sequence in this assay (Q8TEK3 whole entry, the tested form may be a part): as above

MV4-11 [15] = test: Induction of cell cycle arrest in human MV4-11 cells assessed as accumulation at G2 phase at 50 uM after 48 hrs by propidium iodide/RNase-staining based flow cytometric analysis (reference value: 7.44 %); assay type: functional; in short: as §1
[16] = target: T1, Histone-lysine N-methyltransferase, H3 lysine-79 specific; test: Inhibition of N-terminal 6His-tagged human DOT1L (1 to 416 residues) expressed in Escherichia coli BL21(DE3) at 50 uM using histone H3 as substrate preincubated for 15 mins followed by SAM addition measured after 60 mins by AlphaLISA assay
In short: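 DOT1L (80 nM final) preincubated with compound 15 min at 25 °C; SAM 1 mM and oligonucleosomes 0.25 ng/μL added in 50 mM Tris-HCl pH 8.0, 150 mM NaCl, 3 mM MgCl2, 0.1% BSA, 60 min at 25 °C; stopped with high-salt buffer; H3K79me2 detected with anti-H3 acceptor beads, biotinylated antibody, then streptavidin donor beads.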
Target sequence in this assay (Q8TEK3 whole entry, looked up, the tested form may be a part): as the sequence (Q8TEK3 whole entry, the tested form may be a part) above

[17] = target: Protein arginine N-methyltransferase 5 (Homo sapiens) (UniProt O14744); test: Inhibition of PRMT5 (unknown origin) at 50 and 100 uM preincubated for 15 mins followed by substrate and [3H]-SAM addition for 60 mins measured after further 60 mins flashplate assay
Sequence of Protein arginine N-methyltransferase 5 (Homo sapiens) (O14744 whole entry): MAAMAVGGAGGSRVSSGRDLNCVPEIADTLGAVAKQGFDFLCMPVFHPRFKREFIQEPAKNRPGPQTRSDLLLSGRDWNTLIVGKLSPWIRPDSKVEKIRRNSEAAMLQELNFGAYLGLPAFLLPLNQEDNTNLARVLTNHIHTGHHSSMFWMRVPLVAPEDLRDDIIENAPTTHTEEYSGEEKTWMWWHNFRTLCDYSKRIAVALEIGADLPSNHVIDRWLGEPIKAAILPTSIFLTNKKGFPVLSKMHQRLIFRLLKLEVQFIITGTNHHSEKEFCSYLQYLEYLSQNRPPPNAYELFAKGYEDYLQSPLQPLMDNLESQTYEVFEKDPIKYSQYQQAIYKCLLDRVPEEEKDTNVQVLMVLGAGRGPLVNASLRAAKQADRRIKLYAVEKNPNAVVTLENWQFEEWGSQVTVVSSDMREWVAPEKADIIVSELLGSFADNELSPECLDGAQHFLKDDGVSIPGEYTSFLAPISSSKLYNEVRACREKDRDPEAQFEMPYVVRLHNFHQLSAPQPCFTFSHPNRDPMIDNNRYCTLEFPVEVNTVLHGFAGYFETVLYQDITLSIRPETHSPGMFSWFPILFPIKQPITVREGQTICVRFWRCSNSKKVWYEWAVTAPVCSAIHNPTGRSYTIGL
In short: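 In modified Tris buffer, enzyme preincubated 15 min at room temperature; substrate and [3H]SAM added for 60 min at room temperature; stopped with cold SAM; transferred to a Flashplate for 60 min, washed 3× with water plus 0.1% Tween-20, read by MicroBeta.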

MV4-11 [18] = test: Induction of apoptosis in human MV4-11 cells assessed as late apoptotic cells at 6.25 uM after 72 hrs by annexin V/FITC and propidium iodide staining-based flow cytometric analysis (reference value: 4.02 %); assay type: functional
[19] = target: DNA (cytosine-5)-methyltransferase 1 (Homo sapiens) (UniProt P26358); test: Inhibition of DNMT1 (unknown origin) at 50 and 100 uM preincubated for 15 mins followed by poly(dI-DC) substrate and [3H]-SAM addition after 120 mins by liquid MicroBeta counting
Sequence of DNA (cytosine-5)-methyltransferase 1 (Homo sapiens) (P26358 whole entry): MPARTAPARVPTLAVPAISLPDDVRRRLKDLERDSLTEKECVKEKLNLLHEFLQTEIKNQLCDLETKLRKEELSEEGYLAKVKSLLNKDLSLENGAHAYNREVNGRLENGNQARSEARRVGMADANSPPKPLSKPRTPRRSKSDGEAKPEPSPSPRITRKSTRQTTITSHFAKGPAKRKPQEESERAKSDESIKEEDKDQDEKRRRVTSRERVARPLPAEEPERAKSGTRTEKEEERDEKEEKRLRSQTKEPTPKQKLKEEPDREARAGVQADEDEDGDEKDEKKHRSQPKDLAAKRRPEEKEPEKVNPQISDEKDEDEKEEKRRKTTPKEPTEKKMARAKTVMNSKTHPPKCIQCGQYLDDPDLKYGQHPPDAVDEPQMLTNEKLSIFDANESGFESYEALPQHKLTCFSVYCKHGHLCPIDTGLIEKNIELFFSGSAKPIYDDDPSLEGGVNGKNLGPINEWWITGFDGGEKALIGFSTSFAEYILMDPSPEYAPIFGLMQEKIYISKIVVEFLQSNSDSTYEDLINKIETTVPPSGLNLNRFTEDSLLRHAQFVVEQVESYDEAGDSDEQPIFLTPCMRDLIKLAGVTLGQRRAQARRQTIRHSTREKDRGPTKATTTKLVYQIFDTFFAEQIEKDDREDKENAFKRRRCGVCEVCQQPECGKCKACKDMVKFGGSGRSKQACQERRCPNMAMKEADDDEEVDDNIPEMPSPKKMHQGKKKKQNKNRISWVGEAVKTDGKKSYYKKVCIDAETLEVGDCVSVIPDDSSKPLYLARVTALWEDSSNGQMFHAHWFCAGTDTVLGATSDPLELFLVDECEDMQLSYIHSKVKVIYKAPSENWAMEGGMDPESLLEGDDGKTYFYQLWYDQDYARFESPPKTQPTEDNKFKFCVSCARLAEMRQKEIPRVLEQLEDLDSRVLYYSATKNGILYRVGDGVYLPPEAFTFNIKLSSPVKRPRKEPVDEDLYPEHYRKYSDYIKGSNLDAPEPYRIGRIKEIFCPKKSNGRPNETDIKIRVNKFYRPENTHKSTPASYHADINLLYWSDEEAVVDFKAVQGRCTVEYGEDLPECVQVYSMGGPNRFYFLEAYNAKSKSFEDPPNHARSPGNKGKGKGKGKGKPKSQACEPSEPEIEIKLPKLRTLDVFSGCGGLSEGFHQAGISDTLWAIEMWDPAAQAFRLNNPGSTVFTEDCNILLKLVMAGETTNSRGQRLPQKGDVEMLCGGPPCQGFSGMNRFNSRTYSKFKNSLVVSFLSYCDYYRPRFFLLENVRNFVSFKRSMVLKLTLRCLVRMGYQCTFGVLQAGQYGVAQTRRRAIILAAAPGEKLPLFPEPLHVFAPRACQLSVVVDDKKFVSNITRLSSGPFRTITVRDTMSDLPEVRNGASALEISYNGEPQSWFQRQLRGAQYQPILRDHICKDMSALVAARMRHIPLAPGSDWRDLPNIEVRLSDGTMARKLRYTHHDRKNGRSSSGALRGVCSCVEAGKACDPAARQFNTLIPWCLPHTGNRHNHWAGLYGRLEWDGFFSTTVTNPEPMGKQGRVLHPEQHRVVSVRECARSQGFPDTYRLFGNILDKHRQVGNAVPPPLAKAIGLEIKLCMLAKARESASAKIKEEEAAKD
In short: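 In modified Tris buffer, enzyme preincubated 15 min at room temperature; poly(dI-dC) substrate and [3H]SAM added; 120 min at 37 °C; reaction transferred to 0.5% PEI-pretreated filter plates, vacuumed, read by MicroBeta; SAH as positive control.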

MV4-11 [20] = test: Induction of apoptosis in human MV4-11 cells assessed as late apoptotic cells at 50 uM after 72 hrs by annexin V/FITC and propidium iodide staining-based flow cytometric analysis (reference value: 4.02 %); assay type: functional
MV4-11 [21] = test: Induction of cell cycle arrest in human MV4-11 cells assessed as accumulation at G2 phase at 6.25 uM after 48 hrs by propidium iodide/RNase-staining based flow cytometric analysis (reference value: 7.44 %); assay type: functional; in short: as §1

IC50 [2]: 8.29 µM | inhibition [5]: < 40% | inhibition [10]: 68% | Kd [14]: 17.3 µM | inhibition [16]: > 40% | inhibition [17]: < 40% | inhibition [19]: < 40%
SMILES: Fc1cccc(-c2nn3c(Cn4nnc5ccccc54)nnc3s2)c1
Activity (MV4-11 [1]): 4.35% | Activity (MV4-11 [3]): 15.82% | Activity (MV4-11 [4]): 1.37% | Activity (MV4-11 [6]): 49.5% | Activity (MV4-11 [7]): 67.64% | Activity (MV4-11 [8]): 25.38% | Activity (MV4-11 [9]): 82.24% | Activity (MV4-11 [11]): 33.5% | IC50 (HL-60): > 200 µM | Activity (MV4-11 [12]): 35.5% | Activity (MV4-11 [13]): 50.1% | Activity (MV4-11 [15]): 0% | Activity (MV4-11 [18]): 25% | Activity (MV4-11 [20]): 40.8% | Activity (MV4-11 [21]): 5.8%
